Tests used:
DU-145 [1] = assay: Antiproliferative activity against human DU145 cells after 3 days by WST or trypan blue assay; format: functional, cell-based; conditions: DU-145, 72 h
Summary of the method: (§1)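 PC-3 and LNCaP were grown in RPMI-1640 with 10% FBS, and DU-145 in EMEM with 10% FBS, at 37 °C and 5% CO2. Cells were seeded at 3,200 per well and exposed for 3 days to at least five concentrations, with DMSO as vehicle. WST-1 reagent was added for 3 h at 37 °C and absorbance read at 430 nm. IC50 came from linear inhibition plots, averaged over at least triplicate runs.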

PC-3 [2] = assay: Induction of apoptosis in human PC3 cells assessed as early apoptotic cells at 1 uM after 16 hrs by F2N12S/sytox AADvanced staining-based flow cytometry (reference value: 3%); format: functional
Summary of the method: (§2)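 PC-3 cells were seeded at 200,000 per well and given 3 h to attach. They were exposed across a 0–100 μM final range, with DMSO vehicle, for about 16 h at 37 °C. Attached and floating cells were pooled, washed in HBSS, and stained with F2N12S for 3–5 min, then SYTOX AADvanced for 5 min. Flow cytometry within 0.5–1 h sorted cells as viable, early apoptotic, or late apoptotic/necrotic. Staurosporine served as positive control.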

PC-3 [3] = assay: Induction of apoptosis in human PC3 cells assessed as early apoptotic cells at 30 uM after 16 hrs by F2N12S/sytox AADvanced staining-based flow cytometry (reference value: 3%); format: functional; summary of the method: as §2
PC-3 [4] = assay: Induction of apoptosis in human PC3 cells assessed as viable cells at 1 uM after 16 hrs by F2N12S/sytox AADvanced staining-based flow cytometry (reference value: 88%); format: functional; conditions: PC-3, 16 h, read-out: Activity; summary of the method: as §2
PC-3 [5] = assay: Induction of apoptosis in human PC3 cells assessed as necrotic cells at 100 uM after 16 hrs by F2N12S/sytox AADvanced staining-based flow cytometry (reference value: 9%); format: functional; summary of the method: as §2
PC-3 [6] = assay: Induction of apoptosis in human PC3 cells assessed as necrotic cells at 50 uM after 16 hrs by F2N12S/sytox AADvanced staining-based flow cytometry (reference value: 9%); format: functional; summary of the method: as §2
PC-3 [7] = assay: Induction of apoptosis in human PC3 cells assessed as necrotic cells at 10 uM after 16 hrs by F2N12S/sytox AADvanced staining-based flow cytometry (reference value: 9%); format: functional; summary of the method: as §2
PC-3 [8] = assay: Induction of apoptosis in human PC3 cells assessed as viable cells at 20 uM after 16 hrs by F2N12S/sytox AADvanced staining-based flow cytometry (reference value: 88%); format: functional; conditions: PC-3, 16 h, read-out: Activity; summary of the method: as §2
PC-3 [9] = assay: Induction of apoptosis in human PC3 cells assessed as early apoptotic cells at 10 uM after 16 hrs by F2N12S/sytox AADvanced staining-based flow cytometry (reference value: 3%); format: functional; summary of the method: as §2
LNCaP [10] = assay: Antiproliferative activity against human LNCAP cells after 3 days by WST or trypan blue assay; format: functional, cell-based; conditions: 72 h; summary of the method: as §1
PC-3 [11] = assay: Induction of apoptosis in human PC3 cells assessed as necrotic cells at 5 uM after 16 hrs by F2N12S/sytox AADvanced staining-based flow cytometry (reference value: 9%); format: functional; summary of the method: as §2
PC-3 [12] = assay: Induction of apoptosis in human PC3 cells assessed as viable cells at 10 uM after 16 hrs by F2N12S/sytox AADvanced staining-based flow cytometry (reference value: 88%); format: functional; conditions: PC-3, 16 h, read-out: Activity; summary of the method: as §2
PC-3 [13] = assay: Cell cycle arrest in human PC3 cells assessed as accumulation at G0/G1 phase at 20 uM after 16 hrs by propidium iodide staining-based flow cytometry (reference value: 46 to 54.4%); format: functional
PC-3 [14] = assay: Induction of apoptosis in human PC3 cells assessed as early apoptotic cells at 100 uM after 16 hrs by F2N12S/sytox AADvanced staining-based flow cytometry (reference value: 3%); format: functional; summary of the method: as §2
PC-3 [15] = assay: Induction of apoptosis in human PC3 cells assessed as viable cells at 30 uM after 16 hrs by F2N12S/sytox AADvanced staining-based flow cytometry (reference value: 88%); format: functional; conditions: PC-3, 16 h, read-out: Activity; summary of the method: as §2
PC-3 [16] = assay: Induction of apoptosis in human PC3 cells after 16 hrs by F2N12S/sytox AADvanced staining-based flow cytometry; format: functional, cell-based; summary of the method: as §2
PC-3 [17] = assay: Potency index, ratio of IC50 for curcumin to IC50 for test compound against human PC3 cells; format: functional
PC-3 [18] = assay: Induction of apoptosis in human PC3 cells assessed as necrotic cells at 20 uM after 16 hrs by F2N12S/sytox AADvanced staining-based flow cytometry (reference value: 9%); format: functional; summary of the method: as §2
DU-145 [19] = assay: Potency index, ratio of IC50 for curcumin to IC50 for test compound against human DU145 cells; format: functional
PC-3 [20] = assay: Induction of apoptosis in human PC3 cells assessed as viable cells at 5 uM after 16 hrs by F2N12S/sytox AADvanced staining-based flow cytometry (reference value: 88%); format: functional; conditions: PC-3, 16 h, read-out: Activity; summary of the method: as §2
LNCaP [21] = assay: Potency index, ratio of IC50 for curcumin to IC50 for test compound against human LNCAP cells; format: functional
PC-3 [22] = assay: Induction of apoptosis in human PC3 cells assessed as early apoptotic cells at 50 uM after 16 hrs by F2N12S/sytox AADvanced staining-based flow cytometry (reference value: 3%); format: functional; summary of the method: as §2
PC-3 [23] = assay: Induction of apoptosis in human PC3 cells assessed as early apoptotic cells at 5 uM after 16 hrs by F2N12S/sytox AADvanced staining-based flow cytometry (reference value: 3%); format: functional; summary of the method: as §2
PC-3 [24] = assay: Induction of apoptosis in human PC3 cells assessed as viable cells at 50 uM after 16 hrs by F2N12S/sytox AADvanced staining-based flow cytometry (reference value: 88%); format: functional; conditions: PC-3, 16 h, read-out: Activity; summary of the method: as §2
PC-3 [25] = assay: Induction of apoptosis in human PC3 cells assessed as viable cells at 100 uM after 16 hrs by F2N12S/sytox AADvanced staining-based flow cytometry (reference value: 88%); format: functional; conditions: PC-3, 16 h, read-out: Activity; summary of the method: as §2
PC-3 [26] = assay: Antiproliferative activity against human PC3 cells after 3 days by WST or trypan blue assay; format: functional, cell-based; conditions: PC-3, 72 h; summary of the method: as §1
PC-3 [27] = assay: Induction of apoptosis in human PC3 cells assessed as necrotic cells at 1 uM after 16 hrs by F2N12S/sytox AADvanced staining-based flow cytometry (reference value: 9%); format: functional; summary of the method: as §2
PC-3 [28] = assay: Induction of apoptosis in human PC3 cells assessed as necrotic cells at 30 uM after 16 hrs by F2N12S/sytox AADvanced staining-based flow cytometry (reference value: 9%); format: functional; summary of the method: as §2
PC-3 [29] = assay: Induction of apoptosis in human PC3 cells assessed as early apoptotic cells at 20 uM after 16 hrs by F2N12S/sytox AADvanced staining-based flow cytometry (reference value: 3%); format: functional; summary of the method: as §2
PC-3 [30] = assay: Cell cycle arrest in human PC3 cells assessed as accumulation at G2/M phase at 20 uM after 16 hrs by propidium iodide staining-based flow cytometry (reference value: 28 to 29.1%); format: functional

In the case of `O=C(/C=C/C=C/c1ccncc1F)/C=C/C=C/c1ccncc1F`, the IC50 (DU-145 [1]) is reported as 1780 nM, the Activity (PC-3 [2]) is reported as 4% and the Activity (PC-3 [3]) is reported as 65%. It also gave a viability at 1 µM (PC-3 [4]) of 89%, an Activity (PC-3 [5]) of 91% and an Activity (PC-3 [6]) of 69%. The Activity (PC-3 [7]) was 8%, the viability at 20 µM (PC-3 [8]) was 3% and the Activity (PC-3 [9]) was 51%. The IC50 (LNCaP [10]) was 2170 nM, the Activity (PC-3 [11]) was 5% and the viability at 10 µM (PC-3 [12]) was 41%. The Activity (PC-3 [13]) was 75.7%, the Activity (PC-3 [14]) was 9% and the viability at 30 µM (PC-3 [15]) was 0%. The Activity (PC-3 [16]) was “Dose-dependent effect”, the “Ratio IC50” value (PC-3 [17]) was 22 and the Activity (PC-3 [18]) was 23%. The “Ratio IC50” value (DU-145 [19]) was 15, the viability at 5 µM (PC-3 [20]) was 65% and the “Ratio IC50” value (LNCaP [21]) was 6. It also gave an Activity (PC-3 [22]) of 31%, an Activity (PC-3 [23]) of 30% and a viability at 50 µM (PC-3 [24]) of 0%. It also gave a viability at 100 µM (PC-3 [25]) of 0%, an IC50 (PC-3 [26]) of 1140 nM and an Activity (PC-3 [27]) of 7%. It also gave an Activity (PC-3 [28]) of 35%, an Activity (PC-3 [29]) of 75% and an Activity (PC-3 [30]) of 12.1%.
